In ChEMBL document CHEMBL4261537, “Synthesis and pharmacological evaluation of multi-functional homoisoflavonoid derivatives as potent inhibitors of monoamine oxidase B and cholinesterase for the treatment of Alzheimer's disease” (Medchemcomm, 2017):
pIC50, pKi: −log10 of the molar value.

Columns and labels:
[1] = target: T1, Acetylcholinesterase (Electrophorus electricus, UniProt O42275); test: Inhibition of electric eel AChE using acetylthiocholine iodide as substrate preincubated for 5 mins followed by substrate addition measured at 1 to 3 mins time interval by Ellman's method
[2] = target: T2, Cholinesterase (Equus caballus, UniProt P81908); test: Inhibition of equine serum BuChE at 100 uM using S-butyrylthiocholine iodide as substrate preincubated for 5 mins followed by substrate addition measured at 1 to 3 mins time interval by Ellman's method; conditions: horse
Procedure, shortened: (§1)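 Ellman assay: compound diluted in 50 mM Tris-HCl pH 8.0 with 0.1 M NaCl, 0.02 M MgCl2 (DMSO 1%). Preincubated 5 min at 37°C with 1.5 mM DTNB and BuChE (0.12 U/mL in Tris with 0.1% BSA); 15 mM S-butyrylthiocholine iodide added; absorbance at 405 nm read at 0, 1, 2, 3 min.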

[3] = Selectivity index, ratio of IC50 for equine serum BuChE to IC50 for electric eel AChE
[4] = target: T3, Amine oxidase [flavin-containing] B (Homo sapiens, UniProt P27338); test: Inhibition of recombinant human MAO-B assessed as reduction in H2O2 production using p-tyramine as substrate preincubated for 15 mins followed by substrate addition by Amplex red reagent based fluorescence assay
T3 sequence (P27338 whole entry): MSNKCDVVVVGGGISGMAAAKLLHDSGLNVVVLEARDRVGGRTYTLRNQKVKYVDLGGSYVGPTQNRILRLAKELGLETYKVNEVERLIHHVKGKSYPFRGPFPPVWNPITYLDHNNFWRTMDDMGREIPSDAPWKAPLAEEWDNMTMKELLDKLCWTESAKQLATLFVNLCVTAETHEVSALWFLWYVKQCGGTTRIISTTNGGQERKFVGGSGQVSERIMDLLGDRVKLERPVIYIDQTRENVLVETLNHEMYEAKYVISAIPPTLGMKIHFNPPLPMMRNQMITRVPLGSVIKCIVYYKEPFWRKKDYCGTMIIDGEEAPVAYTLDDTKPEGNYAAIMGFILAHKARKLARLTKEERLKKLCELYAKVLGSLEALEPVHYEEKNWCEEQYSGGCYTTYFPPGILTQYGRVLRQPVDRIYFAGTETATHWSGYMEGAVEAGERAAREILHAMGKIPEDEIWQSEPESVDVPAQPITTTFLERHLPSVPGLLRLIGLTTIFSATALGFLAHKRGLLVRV
Procedure, shortened: (§2)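 Human MAO-A or MAO-B, each set to the same control reaction velocity. Preincubated with compound 15 min at 37°C in the dark, in sodium phosphate buffer with DMSO. Then 200 μM Amplex Red (final) added with 1 U/mL HRP and 1 mM p-tyramine. Run in triplicate, mean ± SD.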

[5] = species on record: Homo sapiens; test: Selectivity index, ratio of IC50 for recombinant human MAO-A to IC50 for recombinant human MAO-B
[6] = target: T4, Amine oxidase [flavin-containing] A (Homo sapiens, UniProt P21397); test: Inhibition of recombinant human MAO-A assessed as reduction in H2O2 production at 100 uM using p-tyramine as substrate preincubated for 15 mins followed by substrate addition by Amplex red reagent based fluorescence assay
T4 sequence (P21397 whole entry): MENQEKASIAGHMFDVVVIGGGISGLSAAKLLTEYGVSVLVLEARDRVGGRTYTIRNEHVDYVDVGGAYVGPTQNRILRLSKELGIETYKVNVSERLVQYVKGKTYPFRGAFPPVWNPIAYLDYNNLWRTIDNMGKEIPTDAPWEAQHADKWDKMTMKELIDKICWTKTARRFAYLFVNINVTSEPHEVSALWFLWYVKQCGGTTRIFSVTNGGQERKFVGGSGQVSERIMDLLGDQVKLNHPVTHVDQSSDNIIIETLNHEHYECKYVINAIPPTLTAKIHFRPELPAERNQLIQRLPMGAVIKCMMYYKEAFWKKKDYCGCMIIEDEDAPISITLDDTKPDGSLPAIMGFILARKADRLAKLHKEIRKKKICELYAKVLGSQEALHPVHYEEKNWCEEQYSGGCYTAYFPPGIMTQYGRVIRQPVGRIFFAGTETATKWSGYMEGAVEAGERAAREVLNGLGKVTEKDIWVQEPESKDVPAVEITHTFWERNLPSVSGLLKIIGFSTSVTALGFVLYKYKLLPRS
Procedure, shortened: as §2, with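 “p-tyramine. Resorufin fluorescence read at 37°C (ex 545/em 590 nm), background from enzyme-free wells subtracted.” for “p-tyramine.”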

[7] = target: Acetylcholinesterase (Homo sapiens, UniProt P22303); test: Inhibition of human erythrocytes AChE using acetylthiocholine iodide as substrate preincubated for 5 mins followed by substrate addition measured at 1 to 3 mins time interval by Ellman's method
[8] = target: T5, Cholinesterase (Homo sapiens, UniProt P06276); test: Inhibition of human serum BuChE at 100 uM using S-butyrylthiocholine iodide as substrate preincubated for 5 mins followed by substrate addition measured at 1 to 3 mins time interval by Ellman's method; procedure, shortened: as §1
[9] = species on record: Homo sapiens; test: Selectivity index, ratio of IC50 for human serum BuChE to IC50 for human erythrocytes AChE
[10] = target: T2, Cholinesterase; test: Inhibition of equine serum BuChE using S-butyrylthiocholine iodide as substrate preincubated for 5 mins followed by substrate addition measured at 1 to 3 mins time interval by Ellman's method; format: ADME
[11] = target: T4, Amine oxidase [flavin-containing] A; test: Inhibition of recombinant human MAO-A assessed as reduction in H2O2 production using p-tyramine as substrate preincubated for 15 mins followed by substrate addition by Amplex red reagent based fluorescence assay
[12] = target: T5, Cholinesterase; test: Inhibition of human serum BuChE using S-butyrylthiocholine iodide as substrate preincubated for 5 mins followed by substrate addition measured at 1 to 3 mins time interval by Ellman's method; format: ADME
[13] = target: T1, Acetylcholinesterase; test: Mixed-type inhibition of electric eel AChE using varying levels of acetylthiocholine iodide as substrate measured at 1 to 3 mins time interval by Lineweaver-Burk plot analysis
Procedure, shortened: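 Electric eel AChE assayed by Ellman's method at […] substrate 0.05-0.25 mM, without inhibitor and with inhibitor at 0.5, 1.0 or 2.0 μM; activity read at 0, 1, 2, 3 min. Lineweaver–Burk plots built; their slopes plotted against inhibitor concentration, Ki taken as the negative x-axis intercept.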

[14] = target: T3, Amine oxidase [flavin-containing] B; test: Time-dependent inhibition of recombinant human MAO-B at 0.003 uM using p-tyramine as substrate preincubated for 15 to 60 mins followed by substrate addition and compound dilution to IC50 by Amplex red reagent based fluorescence assay
[15] = target: T3, Amine oxidase [flavin-containing] B; test: Reversible inhibition of recombinant human MAO-B at 0.003 uM using p-tyramine as substrate preincubated for 15 to 60 mins followed by substrate addition and compound dilution to IC50 by Amplex red reagent based fluorescence assay
[16] = target: T3, Amine oxidase [flavin-containing] B; test: Non-competitive inhibition of recombinant human MAO-B assessed as reduction in H2O2 production at 0.015 to 0.06 uM using p-tyramine as substrate preincubated for 15 mins followed by substrate addition by Lineweaver-Burk plot analysis
[17] = Effective permeability of the compound at 0.1 mg/ml after 16 hrs by PAMPA; format: ADME; conditions: read-out: Peff
Procedure, shortened: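 Porcine brain lipid in dodecane (20 mg/mL) coated on PVDF filter. Compound stock 5 mg/mL in DMSO, diluted 50-fold into PBS/EtOH (70:30) to 0.1 mg/mL in donor wells; acceptor holds PBS/EtOH (70:30). Incubated 16 h at 25°C. UV plate read at five wavelengths, four wells, at least three runs. Pe derived from acceptor absorbance versus theoretical equilibrium absorbance.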

[18] = tested on: Mus musculus; test: Acute toxicity in Kunming mouse assessed as fatality up to 2000 mg/kg, po administered as single dose up to 2 weeks; format: organism-based; conditions: in vivo, 336 h
Procedure, shortened: (§3)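 Male Kunming mice (18-22g), acclimatised 4 days, fasted 12 h; single oral dose of 677, 1333 or 2000 mg/kg suspended in 0.5% CMC-Na (0.4 ml per mouse), vehicle group 0 mg/kg; 20 mice in 4 groups. Watched continuously for 4 h for abnormal behaviour and deaths, then intermittently to 24 h; observation over 14 days.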

[19] = tested on: Mus musculus; test: Acute toxicity in Kunming mouse assessed as change in body weight up to 2000 mg/kg, po administered as single dose up to 2 weeks; format: organism-based; conditions: in vivo, 336 h
[20] = tested on: Mus musculus; test: Acute toxicity in Kunming mouse assessed as change in mental behavior up to 2000 mg/kg, po administered as single dose up to 2 weeks; format: organism-based; conditions: in vivo, 336 h; procedure, shortened: as §3
[21] = tested on: Mus musculus; test: Acute toxicity in Kunming mouse assessed as damage to heart up to 2000 mg/kg, po administered as single dose measured after 14 days; format: organism-based; conditions: in vivo, 336 h
Procedure, shortened: (§4)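 Male Kunming mice given one oral dose (0, 677, 1333, 2000 mg/kg) in 0.5% CMC-Na after a 12 h fast; after 14 days of observation, animals sacrificed and liver, heart and kidneys visually examined for damage.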

[22] = tested on: Mus musculus; test: Acute toxicity in Kunming mouse assessed as damage to kidney up to 2000 mg/kg, po administered as single dose measured after 14 days; format: organism-based; conditions: in vivo, 336 h; procedure, shortened: as §4
[23] = tested on: Mus musculus; test: Acute toxicity in Kunming mouse assessed as damage to liver up to 2000 mg/kg, po administered as single dose measured after 14 days; format: organism-based; conditions: in vivo, 336 h; procedure, shortened: as §4
[24] = target: T3, Amine oxidase [flavin-containing] B; test: Inhibition of recombinant human MAO-B assessed as reduction in H2O2 production at 100 uM using p-tyramine as substrate preincubated for 15 mins followed by substrate addition by Amplex red reagent based fluorescence assay
Procedure, shortened: as §2, with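 “p-tyramine. Resorufin fluorescence read at 37°C (ex 545/em 590 nm), background from enzyme-free wells subtracted.” for “p-tyramine.”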

T1 sequence (O42275 whole entry): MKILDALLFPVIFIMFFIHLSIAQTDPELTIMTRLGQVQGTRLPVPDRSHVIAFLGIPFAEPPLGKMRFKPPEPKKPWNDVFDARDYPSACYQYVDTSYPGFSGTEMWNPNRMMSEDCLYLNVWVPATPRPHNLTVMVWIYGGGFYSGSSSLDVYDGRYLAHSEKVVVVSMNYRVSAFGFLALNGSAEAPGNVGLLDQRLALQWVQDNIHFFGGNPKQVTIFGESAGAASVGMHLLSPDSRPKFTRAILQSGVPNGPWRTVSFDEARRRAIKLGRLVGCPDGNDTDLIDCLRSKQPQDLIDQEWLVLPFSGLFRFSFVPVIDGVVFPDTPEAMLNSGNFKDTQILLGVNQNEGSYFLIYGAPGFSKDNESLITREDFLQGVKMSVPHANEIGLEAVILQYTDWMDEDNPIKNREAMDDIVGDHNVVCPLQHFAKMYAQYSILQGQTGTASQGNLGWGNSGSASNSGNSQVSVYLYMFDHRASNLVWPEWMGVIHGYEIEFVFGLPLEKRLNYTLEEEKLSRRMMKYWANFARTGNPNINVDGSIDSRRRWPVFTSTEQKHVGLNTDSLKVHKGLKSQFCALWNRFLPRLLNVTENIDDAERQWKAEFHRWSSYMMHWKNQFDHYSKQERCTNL
T2 sequence (P81908 whole entry): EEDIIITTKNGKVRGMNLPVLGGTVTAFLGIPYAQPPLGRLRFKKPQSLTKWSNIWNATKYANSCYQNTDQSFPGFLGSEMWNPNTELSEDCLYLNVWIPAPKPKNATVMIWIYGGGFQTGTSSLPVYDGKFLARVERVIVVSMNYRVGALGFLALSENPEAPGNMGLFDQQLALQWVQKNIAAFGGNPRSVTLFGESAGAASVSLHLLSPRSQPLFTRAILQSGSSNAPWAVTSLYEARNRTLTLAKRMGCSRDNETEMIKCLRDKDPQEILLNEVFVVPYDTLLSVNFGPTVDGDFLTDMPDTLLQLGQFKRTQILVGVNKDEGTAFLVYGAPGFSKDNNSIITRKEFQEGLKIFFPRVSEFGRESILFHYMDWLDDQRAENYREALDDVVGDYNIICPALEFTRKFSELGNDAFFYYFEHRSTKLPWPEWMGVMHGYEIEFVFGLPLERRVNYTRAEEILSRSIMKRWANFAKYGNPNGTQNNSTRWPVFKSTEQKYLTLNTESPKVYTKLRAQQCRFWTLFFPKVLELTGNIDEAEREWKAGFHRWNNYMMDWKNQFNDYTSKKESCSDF
T5 sequence (P06276 whole entry): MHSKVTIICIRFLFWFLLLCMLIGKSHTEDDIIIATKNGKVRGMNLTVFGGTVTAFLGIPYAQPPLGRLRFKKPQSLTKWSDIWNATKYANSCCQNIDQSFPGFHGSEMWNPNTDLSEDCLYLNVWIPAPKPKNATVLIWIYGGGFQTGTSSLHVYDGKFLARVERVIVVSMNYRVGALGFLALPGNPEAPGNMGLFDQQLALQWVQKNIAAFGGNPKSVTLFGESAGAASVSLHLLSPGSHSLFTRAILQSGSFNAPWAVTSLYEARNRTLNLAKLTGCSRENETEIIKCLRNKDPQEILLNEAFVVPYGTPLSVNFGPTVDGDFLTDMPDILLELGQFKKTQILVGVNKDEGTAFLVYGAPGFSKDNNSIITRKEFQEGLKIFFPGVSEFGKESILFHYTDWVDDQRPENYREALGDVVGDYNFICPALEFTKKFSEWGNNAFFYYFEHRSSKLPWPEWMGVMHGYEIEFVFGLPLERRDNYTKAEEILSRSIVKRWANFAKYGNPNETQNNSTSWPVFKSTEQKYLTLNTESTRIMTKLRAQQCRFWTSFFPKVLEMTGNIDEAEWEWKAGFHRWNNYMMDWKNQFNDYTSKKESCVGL
Chain of Acetylcholinesterase (Homo sapiens, UniProt P22303) (P22303 whole entry): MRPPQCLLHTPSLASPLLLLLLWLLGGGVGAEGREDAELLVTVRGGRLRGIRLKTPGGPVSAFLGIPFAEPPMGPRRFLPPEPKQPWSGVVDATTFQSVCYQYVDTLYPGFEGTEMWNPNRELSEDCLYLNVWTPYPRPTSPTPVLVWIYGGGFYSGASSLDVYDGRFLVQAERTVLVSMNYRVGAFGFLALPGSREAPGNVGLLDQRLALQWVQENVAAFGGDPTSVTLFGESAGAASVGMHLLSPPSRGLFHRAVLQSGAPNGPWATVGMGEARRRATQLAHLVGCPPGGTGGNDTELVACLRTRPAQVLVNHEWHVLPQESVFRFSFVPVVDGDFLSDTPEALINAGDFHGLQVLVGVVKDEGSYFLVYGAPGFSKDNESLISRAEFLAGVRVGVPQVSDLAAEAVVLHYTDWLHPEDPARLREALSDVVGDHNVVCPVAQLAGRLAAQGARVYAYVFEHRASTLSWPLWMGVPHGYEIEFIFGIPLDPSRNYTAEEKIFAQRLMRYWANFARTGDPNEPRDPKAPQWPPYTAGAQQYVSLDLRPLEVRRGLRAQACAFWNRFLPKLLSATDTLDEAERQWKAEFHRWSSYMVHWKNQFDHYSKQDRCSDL

| SMILES | pIC50 [1] | Ratio IC50 [3] | pIC50 [4] | Ratio IC50 [5] | inhibition (INH) [6] | pIC50 [7] | Ratio IC50 [9] | pIC50 [10] | other results |
| --- | --- | --- | --- | --- | --- | --- | --- | --- | --- |
| O=C1/C(=C/c2ccc(O)cc2)COc2ccccc21 | 4.35 | > 2.25 | 6.62 | > 413 | Not Active | 4.00 | 1.01 | – | inhibition (INH) [2]: Not Active; inhibition (INH) [8]: Not Active |
| CN(C)CCOc1ccc(/C=C2\COc3ccccc3C2=O)cc1 | 6.05 | 32.3 | 7.43 | 1024 | – | 6.18 | 14.2 | 4.54 | pIC50 [11]: 4.42; pIC50 [12]: 5.03; pKi [13]: 6.39; TDI [14]: Not Active; inhibition (INH) [15]: Active; pKi [16]: 6.26; Papp at 16 h, 0.1 mg/ml [17]: 10.6 ×10⁻⁶ cm/s; Activity [18]: Non-Toxic; Activity [19]: Non-Toxic; Activity [20]: Non-Toxic; Activity [21]: Non-Toxic; Activity [22]: Non-Toxic; Activity [23]: Non-Toxic |
| CCN(CC)CCCOc1ccccc1/C=C1\COc2ccccc2C1=O | 4.26 | 0.0892 | – | – | Not Active | – | – | 5.31 | inhibition (INH) [24]: Not Active |
